Measurements: ChEMBL document CHEMBL3124872, “Discovery and early development of TMC647055, a non-nucleoside inhibitor of the hepatitis C virus NS5B polymerase” (J Med Chem, 2014)
Activity calls are given as the source filed them. No cut-off for these calls is given here.

Key:
Hepatitis C virus [1] = test: Antiviral activity against Hepatitis C virus harboring NS5B M414T mutant infected in human HuH7 by luciferase reporter gene assay; format: functional, organism-based; conditions: Hepacivirus hominis; Huh-7
Homo sapiens [2] = test: Toxicity in human assessed as effect on food consumption at 300 to 1250 mg, po bid for 5 days followed by morning dose on day 6; format: organism-based; conditions: in vivo, 120 h
In short: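 Healthy volunteers given oral b.i.d. doses of 300, 1000 or 1250 mg for 5 days plus a morning dose on day 6, in hydroxypropyl-β-cyclodextrin vehicle; adverse events, laboratory parameters, vital signs, food consumption, appetite, ECG and plasma 4-β-hydroxycholesterol (CYP3A4 induction marker) monitored.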

[3] = Cytotoxicity against human HepG2 cells after 3 days by resazurin-based fluorescence analysis; format: cell-based
[4] = Cytotoxicity against African green monkey Vero E6 cells after 3 days by resazurin-based fluorescence analysis; format: cell-based; conditions: chlorocebus sabaeus
Hepatitis C virus [5] = test: Antiviral activity against Hepatitis C virus genotype 6a infected in human HuH7 by transient replicon assay; format: functional, organism-based, Hepacivirus hominis; conditions: Huh-7
In short: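 Transient replicon assay using chimeric replicons whose NS5B region is derived from patient isolates of the stated genotype.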

[6] = test system: Hepatitis C virus subtype 1b
Hepatitis C virus [7] = test: Antiviral activity against Hepatitis C virus genotype 1b infected in human HuH7 assessed as clearance of replicon cells at 3.75 uM preincubated for 2 weeks followed by 3 week rebound phase by RT-PCR analysis; format: functional, organism-based; conditions: Hepacivirus hominis, Huh-7
In short: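 Clearance-and-rebound test in Huh7-Luc genotype 1b replicon cells. Cells were incubated with inhibitor (3.75 μM alone) for 14 days, then held for a 3-week rebound phase without inhibitor. Replicon RNA was followed for clearance and rebound.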

Hepatitis C virus [8] = test: Antiviral activity against Hepatitis C virus genotype 1a infected in human assessed as log10 reduction in HCV RNA level at 1000 mg, po bid for 5 days followed by morning dose on day 6 relative to control; format: functional, Hepacivirus hominis, subtype 1a
In short: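 Oral b.i.d. dosing of HCV genotype 1-infected patients at 500 mg or 1000 mg for 5 days, plus a morning dose on day 6, in hydroxypropyl-β-cyclodextrin vehicle. Read-out was the median maximum decrease in plasma HCV RNA from baseline (log10), using patients with HCV RNA data available up to Day 6.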

Homo sapiens [9] = test: Toxicity in human assessed as grade-3 adverse events at 300 to 1250 mg, po bid for 5 days followed by morning dose on day 6; format: organism-based; conditions: in vivo, 120 h
In short: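 Oral b.i.d. dosing for 5 days plus a single morning dose on day 6, in a hydroxypropyl-β-cyclodextrin vehicle. Healthy volunteers received 300, 1000 or 1250 mg; HCV genotype 1-infected patients received 500 or 1000 mg. Monitoring covered adverse events graded by severity, laboratory parameters, vital signs, food consumption, appetite and ECG.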

Plasma = test: Fraction unbound in human plasma; format: ADME, cell-free
Homo sapiens [10] = test: Toxicity in HCV genotype 1-infected patient assessed as effect on laboratory parameters at 500 to 1000 mg, po bid for 5 days followed by morning dose on day 6; format: organism-based; conditions: in vivo, 120 h
In short: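 HCV genotype 1-infected patients given oral b.i.d. doses of 500 or 1000 mg for 5 days plus a morning dose on day 6, in hydroxypropyl-β-cyclodextrin vehicle; adverse events with grading, laboratory parameters, vital signs, food consumption, appetite and ECG monitored.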

Question: Which Activity (Hepatitis C virus [1]) does the source give for `COc1ccc2c(c1)C=C1Cn3c-2c(C2CCCCC2)c2ccc(cc23)C(=O)NS(=O)(=O)N(C)CCOCCN(C)C1=O` [TMC-647055] here?
Answer: Active

Question: And the Activity (Homo sapiens [2])?
Answer: Non-toxic

Question: And the CC50 at 72 h [3]?
Answer: > 50 µM

Question: What about the CC50 at 72 h [4] of the same compound?
Answer: > 50 µM

Question: And the EC50 (Hepatitis C virus [5])?
Answer: 0.113 µM

Question: And the T1/2 [6]?
Answer: 2.17 h

Question: And the Activity (Hepatitis C virus [7])?
Answer: inactive

Question: And the FC (Hepatitis C virus [8])?
Answer: 2.4

Question: And the Activity (Homo sapiens [9])?
Answer: Non-toxic

Question: What about the Fu (Plasma) of the same compound?
Answer: 0.3%

Question: What about the Activity (Homo sapiens [10]) of the same compound?
Answer: Non-toxic
